test: Toxicity liver stage against HepG2, at 10uM; type: cell-based; parameters: test concentration 10 uM, cell line HepG2-A16-CD81EGFP; conditions: human, HepG2-A16-CD81EGFP cells; read-out: INHIBITION
Outline: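 Uninfected HepG2-A16-CD81EGFP cells, 3 × 10^3 per well, 1536-well, plated on prespotted compound at 10 μM final, parasite-free screening media added to match infected plates; puromycin 10 μM positive, DMSO 0.5% negative; run in parallel with 48 h PbLuc assay at 37 °C, 5% CO2; viability by CellTiter-Glo luminescence, normalized to controls.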

| SMILES | cytotoxicity at 10 µM [%] |
| --- | --- |
| CN1CCCN(CC(CC(=O)Nc2ccc(Cl)cc2)C(=O)O)CC1 (stereo unspecified) | -5.4 |
| Cc1ccc(CN2CCc3c(C(=O)N(C)C)n[nH]c3C2)o1 | 2.14 |
| CC(C)CC(=O)N1CCC2(CC1)NC(=O)[C@H]1CN(C(=O)N(C)C)C[C@H]12 | -1.74 |
| CN(C)CCNC(=O)c1ccc2ccc(N(C)CC3CC3)n2c1 | -2.69 |
| CCOCc1ncn2c1CN(S(=O)(=O)c1ccc(F)cc1)CC2 | 1.29 |
| COc1cccc(C2SCC(=O)Nc3ccsc32)c1OC (stereo unspecified) | 0.661 |
| CCOc1cc2c(cc1C(=O)O)CCC2 | -18.6 |
| COc1ccccc1C1CC(=O)Nc2nc(N3CCCCC3)sc21 (stereo unspecified) | 11.5 |
| O=C1CSC(c2ccc(O)c(Cl)c2)c2c(n(C3CCOCC3)[nH]c2=O)N1 (stereo unspecified) | -3.08 |
| CCS(=O)(=O)N1CC[C@]2(C[C@@H](OCC3CC3)CO2)C1 | -15.6 |
| CCC1=N[C@@]2(CC[C@@H]3CN(S(=O)(=O)CC(C)C)C[C@@H]32)C(=O)N1C | 5.24 |
| Cn1nnc2c1C(COCC1CC1)CN(C(=O)Cc1ccsc1)C2 (stereo unspecified) | -0.11 |
| Cc1c2ncn(CC(=O)c3ccccc3)c(=O)c2nn1C | -8.58 |
| O=C(NC1=NCCCN1c1ccc(Cl)cc1)c1cccc(Cl)c1 | -17.5 |
| CN(C)C(=O)c1cccc(C2CNCCN2C)c1 (stereo unspecified) | -3.15 |
| Cc1cnc(-c2nc(C3CCCN(Cc4cccs4)C3)no2)cn1 (stereo unspecified) | 1.33 |
| CCn1c(C)nc2cc(NC(=O)CC3CCN(S(C)(=O)=O)CC3)ccc21 | 4.39 |
| O=C(NCCNC(=O)C1CCN(c2ncccn2)CC1)c1ccoc1 | -9.99 |
| CC1CCN(S(=O)(=O)NC(C)Cc2ccco2)CC1 (stereo unspecified) | 3.53 |
| Cn1cc(C(NCc2ccc(F)cc2)c2cccc(F)c2)cn1 (stereo unspecified) | 0.137 |
| CC(=O)N1CCCN(CCCc2ccccc2)CC1 | -9.28 |
| CCc1ncc2c(n1)CN(CC(=O)NC1CCCCNC1=O)CC2 (stereo unspecified) | 6.61 |
| O=S(=O)(NCc1ccnc(-n2ccnc2)c1)c1cncc(Cl)c1 | 3.46 |

| SMILES | cytotoxicity at 10 µM [%] |
| --- | --- |
| CCN(Cc1cnc(C)cn1)C1CCN(c2ccccc2)C1=O (stereo unspecified) | 4.81 |
| CC(CNS(N)(=O)=O)Oc1cccc(Cl)c1 (stereo unspecified) | 2.24 |
| Cc1noc(C)c1CN1CCC(NC(=O)OC(C)(C)C)CC1 | 6.27 |
| COCCCNC(=O)c1c[nH]c2ccc(OC)cc12 | -4.76 |
| OCCCN1CCCC1c1nc(Cc2ccc(F)cc2)no1 (stereo unspecified) | -4.58 |
| Cc1nc2cc(=O)[nH]n2c(C)c1CC(=O)Nc1cnn(C)c1 | 4.58 |
| O=C1OCCN1CCN1CCCN(Cc2ccccc2F)CC1 | -7.11 |
| CCCC(C)Sc1nnnn1C1CCOCC1 (stereo unspecified) | 2.3 |
| Cc1ccc(N2CCCC(NCCCS(C)(=O)=O)C2)nn1 (stereo unspecified) | 0.833 |
| CCc1nc(CN2CCCC(N(C)Cc3nc(C)c(C)o3)C2)no1 (stereo unspecified) | -16.5 |
| N#Cc1ccc(CN2C(=O)c3ccccc3CS2(=O)=O)c(F)c1 | -0.639 |
| Cc1c(C(=O)NC(C)C)nnn1-c1cccc(C(F)(F)F)c1 | -1.54 |
| Cc1cc(C)n(CC2CCCN2C(=O)c2ccc3c(c2)OCCO3)n1 (stereo unspecified) | 5.43 |
| Cc1nn(C(C)C)c(C)c1S(=O)(=O)Nc1cccc(C(=O)O)c1 | 9.53 |
| Nc1nccnc1C(=O)N1CC(OCc2cccc3ccccc23)C1 | 7.39 |
| CCC(C)(C)C(=O)NCCCOC1CCOC1 (stereo unspecified) | -6.21 |
| COCCN(C)c1ccc(NCc2cccnc2)nc1 | -9.9 |
| CCOc1ccc(C(F)(F)F)cc1NC(=O)N1CCNC(=O)C1 | -1.11 |
| COc1ccc(-c2ccc(C(=O)O)c(F)c2)c(F)c1 | -0.378 |
| CCc1ccc(C(COC)NC(=O)c2ccc(O)nc2)o1 (stereo unspecified) | 3.06 |
| O=C(CC1=CCCCC1)Nc1ccc(CN2C(=O)CCC2=O)cc1 | 0.719 |
| COc1ccnc(N(C)Cc2ccccc2OC(F)(F)F)n1 | 6.15 |
| Cc1noc(C)c1CC(=O)OCc1nc(N)c2ccccc2n1 | 6.83 |

| SMILES | cytotoxicity at 10 µM [%] |
| --- | --- |
| Cn1cnnc1-c1cncc(NCc2cccc3c2OCO3)c1 | 9.15 |
| O=C(C(c1ccccc1)N1CCc2cncnc2C1)N1CCCCC1 (stereo unspecified) | 1.26 |
| COCCC(=O)N1CCN(CC2CC2)c2ccccc21 | -4.5 |
| NC(=O)NC(CC(=O)N1CCc2sccc2C1)c1cccc(Br)c1 (stereo unspecified) | 3.43 |
| COCC1CN(C(=O)Nc2cc(-n3cccc3)ccc2F)CCO1 (stereo unspecified) | 3.61 |
| Cc1oc(C(=O)O)cc1S(=O)(=O)Nc1cccc(-n2nccc2C)c1 | 4.46 |
| COC(=O)C1CCN(c2cncc(-n3nc(C)cc3C)n2)CC1 | -9.44 |
| COc1cc(C)nc(N2CCN(C(=O)CCc3cscn3)CC2)n1 | -10.2 |
| CCOC(C)c1nc(CN2CCNCC2)cs1 (stereo unspecified) | -13.3 |
| O=C(Nc1nncs1)NC1CCOc2ccccc21 (stereo unspecified) | -10.4 |
| Cn1nnc2c1C(COCC1CC1)CN(C(=O)CC1=CCCCC1)C2 (stereo unspecified) | -99.3 |
| Cn1nc(C#N)c2c1CN(C(=O)c1c[nH]cn1)CCC2 | -122 |
| Cc1nnc([C@H]2C[C@H]3CN(C(=O)Cc4ccc(F)cc4)CC[C@@H]3O2)o1 | -104 |
| CCN(Cc1nccs1)Cc1cc(Cl)ccc1OC | -1.06 |
| CCCn1nc(C)c2c1NC(=O)CC2c1ccc(CN2CCCC2)s1 (stereo unspecified) | 0.355 |
| c1ccc(CCCN2CCN(CCn3cncn3)CC2)cc1 | -11.3 |
| COc1cccc(CNC(=O)N2CCN3CCNC(=O)C3C2)c1 (stereo unspecified) | 2.62 |
| COc1ccc([C@@H](C)n2ccnc2-c2cc3n(n2)CCCNC3)cc1 | -8.48 |
| CN(CCc1ccccn1)C(=O)CCC1CCCN(S(C)(=O)=O)C1 (stereo unspecified) | 4.77 |
| CS(=O)(=O)NCC1CCN(Cc2cc3ccccc3[nH]c2=O)C1 (stereo unspecified) | -6.92 |
| COc1ccc(C(CC(=O)NCc2n[nH]c(N)n2)c2ccccc2)cc1 (stereo unspecified) | 7.66 |
| CC(=O)N[C@@H]1C[C@H](Cc2ccccc2)O[C@H](c2ccc(C(=O)O)cc2)C1 | 2.76 |
| CC(=O)N1CCCC(C(=O)N2Cc3nc(C)n(C)c(=O)c3C2)C1 (stereo unspecified) | -3.65 |

| SMILES | cytotoxicity at 10 µM [%] |
| --- | --- |
| COc1cccc(O)c1CN1CCCC(Nc2cccc(F)c2)C1 (stereo unspecified) | -4.47 |
| O=C(CCN1CCOC(C(F)(F)F)C1)NCc1cccc(Cl)c1 (stereo unspecified) | 2.04 |
| Cn1ncc2c(NCC3CCS(=O)(=O)C3)nc(-c3ccncc3)nc21 (stereo unspecified) | -3.91 |
| COCCN(Cc1ccccn1)Cc1sccc1C | -3.6 |
| Cc1cccc(C(C(=O)NCc2nc(-c3cccnc3)no2)N(C)C)c1 (stereo unspecified) | 6.45 |
| Cn1ccc(C2CCCCN2C(=O)c2cccc(Cn3cccn3)c2)n1 (stereo unspecified) | 8.04 |
| CCn1cc(CN2CCC(c3nnc(CN(C)C)n3CC)CC2)cn1 | -22.3 |
| CN1CCCN(C(=O)c2ccc3c(c2)nc(N2CCOCC2)n3C)CC1 | -11.9 |
| CCNC(=O)[C@@H]1C[C@H](NC(=O)c2cncnc2C)CN1CCCSC | -11.7 |
| COc1cccc(OCC2CCCN(C3CCN(C(C)=O)CC3)C2)c1 (stereo unspecified) | -18.3 |
| CS(=O)(=O)CCC(=O)N1CCC2(CCCN(C3CCOCC3)C2=O)C1 (stereo unspecified) | -7.64 |
| O=C(c1ccc(C2CCCO2)s1)N1CCS(=O)(=O)CC1 (stereo unspecified) | -14.8 |
| Cn1ccnc1CN1CCN(Cc2ccc(C#N)cc2F)CC1 | -13.2 |
| COc1c(CNC2CCCOc3ccccc32)c(C(C)C)nn1C (stereo unspecified) | -3.48 |
| O=C(c1nn(-c2ccccc2F)cc1O)N1CCCCC1 | 3.36 |
| NC(=O)NCCC(=O)NCc1nn(-c2ccccc2)c2c1CCC2 | -9.83 |
| Cc1cnn(CCNCc2csc(-c3ccc(C)o3)n2)c1 | -1.64 |
| COC(=O)CN1CCC(C(=O)c2cc(F)ccc2F)CC1 | -6.52 |
| CCc1nc(C2CCCN2CC(=O)N2CCCc3ccccc32)no1 (stereo unspecified) | -25.2 |
| CCOc1ccccc1OC1CCN(C(=O)c2csnn2)CC1 | -5.5 |
| O=C(Cc1ccc2c(c1)CCO2)N1CCN(c2ccncc2)CC1 | -4.8 |
| CN(Cc1ccsc1)C(=O)Nc1ccc(N2CCCC2)nc1 | -10.5 |
| COc1ccc(CC(=O)N2CCCC(n3nc(C)cc3C)C2)cc1 (stereo unspecified) | 0.471 |

| SMILES | cytotoxicity at 10 µM [%] |
| --- | --- |
| Cc1cc(C(=O)NCc2ccc(N3CCCC(C(N)=O)C3)cc2)on1 (stereo unspecified) | -9.56 |
| Cc1nn(C)c(N(C)C)c1CNCc1ccccc1CO | -8.84 |
| Cc1nc(C2CCCN(C(=O)c3cccc4c3OCCO4)C2)no1 (stereo unspecified) | -8.93 |
| O=C(CCN1CCCN(c2nccs2)CC1)Nc1ccccc1 | 10.5 |
| Cc1cc(NC(=O)N(CC2CCOC2)C2CC2)no1 (stereo unspecified) | -0.457 |
| Cc1ccc(NC2CCN(C(=O)Cc3csc(C)n3)CC2)nn1 | -6.51 |
| NS(=O)(=O)Cc1ccc(CNC(=O)NCC2CCOC2)cc1 (stereo unspecified) | 1.18 |
| Cc1ccccc1OC1CCN(CC(=O)Nc2ccn(C)n2)CC1 | -3.34 |
| Fc1ccc(CN2CCO[C@H]3[C@H](OCCN4CCCC4)CC[C@@H]32)cc1 | 2.17 |
| CCN(C)c1ncnc2c1CCN(C(=O)c1ccsc1)CC2 | -0.408 |
| COc1c(CNCCNC(=O)c2ccccc2)c(C)nn1C | -4.74 |
| Cc1ccc(CN2CCCC3(CCCCN3S(C)(=O)=O)C2)s1 (stereo unspecified) | -115 |
| Cc1cccc(NC(=O)N2CCCn3cnc(CN4CCCC4)c3C2)c1 | -12.2 |
| CN1CCN(S(=O)(=O)c2ccccc2)Cc2cccnc21 | -104 |
| Cn1cc(C(=O)N[C@@H]2CN(Cc3cccs3)[C@@H]3CCCO[C@@H]32)cn1 | -13.4 |
| COCCN1C(=O)[C@]2(CC[C@@H]3CN(Cc4ccccc4F)C[C@@H]32)N=C1C | -0.0957 |
| CC1=N[C@@]2(CC[C@@H]3CN(Cc4cccc(Cl)c4)C[C@@H]32)C(=O)N1CC1CC1 | 0.758 |
| CSc1ncccc1C(=O)N1C[C@@H]2CC[C@H]1CN(c1ncccn1)C2 | -4.03 |
| CCN1CCc2c(sc3c2C(=O)NC(C=Cc2ccccc2)N3)C1 (stereo unspecified) | 4.73 |
